Experimental data: article PMC10596003 (ACS Chemical Biology, 2023)
Read-outs that look alike come from different tables or passages of the source.

What was measured:
SAMHD1 A1 site = SAMHD1 A1 site (Homo sapiens, UniProt Q9Y3Z3); assay: fluorescence anisotropy competitive binding assay with 5′-FAM-pdGpdGpdG-3′ probe; conditions: competition with 5′ FAM-pdGpdGpdG-3′ probe
SAMHD1 [1] = target: T1, SAMHD1 (Homo sapiens, UniProt Q9Y3Z3); assay: glutaraldehyde protein cross-linking assay of oligomeric state; conditions: for D (%), dimer / T (%), tetramer: 500 μM ligand, 600 nM SAMHD1; for effect on oligomeric state: 500 μM analog (dGTPαS 100 μM), 0.6 μM SAMHD1
SAMHD1 [2] = target: T1, SAMHD1; assay: malachite green; type: biochemical; conditions: for IC50: 50 μM GTP and 50 μM dATP, 11-point dose response; for inhibition at 500 µM: read-out: dNTPase inhibition (%, [I] = 500 μM)
[3] = target: SAMHD1 binding to ssDNA32 (Homo sapiens, UniProt Q9Y3Z3); assay: fluorescence anisotropy displacement of 5′-FAM-labeled ssDNA32; conditions: read-out: EC50 ssDNA displacement; 1 μM SAMHD1, 0.5 μM ssDNA32
Procedure, shortened: (§1)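 SAMHD1 (1 μM) was preincubated with 0.5 μM 5′-FAM-labelled 32mer ssDNA or ssRNA; the two strands have identical base sequences. […] SD from triplicate experiments.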

[4] = target: SAMHD1 binding to ssRNA32 (Homo sapiens, UniProt Q9Y3Z3); assay: fluorescence anisotropy displacement of 5′-FAM-labeled ssRNA32; conditions: read-out: EC50 ssRNA displacement; 1 μM SAMHD1, 0.5 μM ssRNA32
Procedure, shortened: as §1

Sequence of SAMHD1 A1 site (Q9Y3Z3 whole entry): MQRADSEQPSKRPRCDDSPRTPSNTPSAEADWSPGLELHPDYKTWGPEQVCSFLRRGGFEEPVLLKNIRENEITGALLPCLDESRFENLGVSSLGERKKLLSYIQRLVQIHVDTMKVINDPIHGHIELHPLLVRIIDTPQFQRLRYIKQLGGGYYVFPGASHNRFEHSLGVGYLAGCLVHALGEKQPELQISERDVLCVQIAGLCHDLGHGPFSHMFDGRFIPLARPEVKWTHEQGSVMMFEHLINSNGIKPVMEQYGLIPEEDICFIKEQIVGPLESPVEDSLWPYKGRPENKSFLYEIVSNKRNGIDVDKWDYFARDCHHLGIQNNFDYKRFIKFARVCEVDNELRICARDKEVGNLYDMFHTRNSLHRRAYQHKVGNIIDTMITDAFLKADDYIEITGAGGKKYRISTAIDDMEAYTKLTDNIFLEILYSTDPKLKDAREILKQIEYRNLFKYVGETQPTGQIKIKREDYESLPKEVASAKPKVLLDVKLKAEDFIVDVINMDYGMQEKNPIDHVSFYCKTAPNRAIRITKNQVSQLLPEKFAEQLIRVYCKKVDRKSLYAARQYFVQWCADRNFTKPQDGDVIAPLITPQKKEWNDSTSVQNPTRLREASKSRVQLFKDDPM
T1 sequence (Q9Y3Z3 whole entry): as above
Sequence of SAMHD1 binding to ssDNA32 (Q9Y3Z3 whole entry): as above
Sequence of SAMHD1 binding to ssRNA32 (Q9Y3Z3 whole entry): as above

SMILES | Kd (SAMHD1 A1 site; read-out: binding Kd) [µM] | D (%), dimer (SAMHD1 [1]) [%] | T (%), tetramer (SAMHD1 [1]) [%] | Kd (SAMHD1 A1 site; binding Kd (μM)) [µM] | further results
Nc1nc2c(ncn2[C@H]2C[C@H](OP(=O)(O)O[C@H]3C[C@H](n4cnc5c(N)ncnc54)O[C@@H]3CO)[C@@H](CO)O2)c(=O)[nH]1 [5′-dGpdA-5′] | 70 ± 13 | 93 | 0 | – | –
Cn1c[n+]([C@@H]2O[C@H](COP(=O)([O-])OP(=O)(O)OP(=O)(O)O)[C@@H](O)[C@H]2O)c2nc(N)[nH]c(=O)c21 [Compound 7-Me-GTP] | > 1000 | – | – | – | –
Nc1nc2c(nc(Br)n2[C@H]2C[C@H](O)[C@@H](CO)O2)c(=O)[nH]1 [Compound 8-bromo-dG, 8-bromo-deoxyguanosine] | – | 62 | 0 | > 1000 | –
Nc1nc2c([nH]c(=O)n2[C@H]2C[C@H](O)[C@@H](CO)O2)c(=O)[nH]1 [Compound 8-oxo-dG, 8-oxo-deoxyguanosine] | – | 37 | 0 | > 1000 | –
O=C(O)c1cccc(-c2cccc(Br)c2)c1 [Compound 1023, 3′-bromobiphenyl-3-carboxylic acid] | – | 17 | 0 | > 500 | IC50 (SAMHD1 [2]; IC50 (μM)): 220 ± 150 µM
Nc1nc2c(ncn2[C@@H]2O[C@H](COP(=O)(O)OP(=O)(O)O)[C@@H](O)[C@H]2O)c(=O)[nH]1 [GDP] | 210 ± 32 | 88 | 0 | – | effect on oligomeric state (SAMHD1 [1]): can induce dimerization
Nc1nc2c(ncn2[C@@H]2O[C@H](COP(=O)(O)O)[C@@H](O)[C@H]2O)c(=O)[nH]1 [GMP] | 110 ± 41 | 87 | 0 | – | –
Nc1nc2c(ncn2[C@@H]2O[C@H](COP(=O)(O)OP(=O)(O)OP(=O)(O)O)[C@@H](O)[C@H]2O)c(=O)[nH]1 [GTP] | 61 ± 11 | – | 30 | – | effect on oligomeric state (SAMHD1 [1]): induced complete dimerization; EC50 [3]: 89 ± 25 µM; EC50 [4]: 170 ± 32 µM
Nc1nc2c(ncn2COCCO)c(=O)[nH]1 [acyclovir] | – | 78 | 0 | – | inhibition at 500 µM (SAMHD1 [2]): 68 ± 31%
Nc1ncnc2c1ncn2[C@H]1C[C@H](O)[C@@H](COP(=O)(O)O)O1 [dAMP] | > 1000 | 32 | 0 | – | –
Nc1nc2c(ncn2[C@H]2C[C@H](O)[C@@H](CO)O2)c(=O)[nH]1 [dG, deoxyguanosine] | – | 80 | 0 | 79 ± 20 | IC50 (SAMHD1 [2]; IC50 (μM)): 130 ± 89 µM; inhibition at 500 µM (SAMHD1 [2]): 65 ± 2.4%
Nc1nc2c(ncn2[C@H]2C[C@H](O)[C@@H](COP(=O)(O)OP(=O)(O)O)O2)c(=O)[nH]1 [dGDP] | 130 ± 28 | 39 | 56 | – | effect on oligomeric state (SAMHD1 [1]): induced tetramerization
Nc1nc2c(ncn2[C@H]2C[C@H](O)[C@@H](COP(=O)(O)O)O2)c(=O)[nH]1 [dGMP] | 140 ± 43 | 91 | 0 | – | IC50 (SAMHD1 [2]): 110 ± 47 µM
Nc1nc2c(ncn2[C@H]2C[C@H](O)[C@@H](COP(O)(=S)OP(=O)(O)OP(=O)(O)O)O2)c(=O)[nH]1 (some centres unmarked) [dGTPαS] | – | – | – | – | effect on oligomeric state (SAMHD1 [1]): induced tetramerization
Nc1nc2c(ncn2[C@@H]2O[C@H](CO)[C@@H](O)[C@H]2O)c(=O)[nH]1 [rG, guanosine] | – | 64 | 0 | 500 ± 185 | inhibition at 500 µM (SAMHD1 [2]): 6 ± 8.5%
